Laboratory results: ChEMBL document CHEMBL1152475, “Investigation of the antioxidant properties of some new 4-hydroxycoumarin derivatives” (Eur J Med Chem, 2009)
Active and inactive are the calls of the source. No cut-off for these calls is given here.

Experiments:
[1] = Antioxidant activity assessed as luminol-dependent chemiluminescence at 100 uM relative to control; assay type: functional
Outline: (§1)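 Chemiluminescence run in 1 ml PBS with 0.1 mM luminol and 0.06 mM NaOCl to generate ClO⁻. Compound at several concentrations up to 10^-4 mol/L, or buffer for controls. CL recorded every 50 ms after NaOCl addition in flash mode. Scavenger index (CL-SI) expressed relative to the buffer control, set at 100%.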

HUVEC = assay: Cytoprotective activity against linoleic acid hydroperoxide-induced toxicity in HUVEC cells after 3 hrs; assay type: functional, cell-based; conditions: Homo sapiens
[2] = Antioxidant activity assessed as decrease in luminol-dependent chemiluminescence's scavenger index; assay type: functional; outline: as §1
EJ = assay: Cytotoxicity against human EJ cells; assay type: functional, cell-based
HL-60 = assay: Cytotoxicity against human HL60 cells; assay type: functional, cell-based
[3] = Antioxidant activity assessed as luminol-dependent chemiluminescence at 1 uM; assay type: functional; outline: as §1

For `CCOC(=O)C(C(C)=O)C(c1ccc(C(=O)O)cc1)c1c(O)c2ccccc2oc1=O` (stereo not given), the Activity [1] was “Active”.
For `O=c1ccc2cc(O)c(O)cc2o1`, the Activity (HUVEC) was “Active”.
With `CCOC(=O)C(C(C)=O)C(c1cccc([N+](=O)[O-])c1)c1c(O)c2ccccc2oc1=O` (stereo not given) the Activity [2] was “Dose-dependent effect”, the Activity [1] was 7% and the Activity (EJ) was “Active”. The Activity (HL-60) was “Active”.
For `CCOC(=O)C(C(C)=O)C(c1cc(OC)c(OC)c(OC)c1)c1c(O)c2ccccc2oc1=O` (stereo not given), the Activity [2] was “Dose-dependent effect” and the Activity [1] was “Active”.
With `CCOC(=O)C(C(C)=O)C(c1ccc(O)cc1)c1c(O)c2ccccc2oc1=O` (stereo not given) the Activity [3] was “Active” and the Activity [1] was “Active”.
